Results: ChEMBL document CHEMBL2163192, “N,N-Dimethyl-[9-(arylsulfonyl)-2,3,4,9-tetrahydro-1H-carbazol-3-yl]amines as novel, potent and selective 5-HT₆ receptor antagonists” (Bioorg Med Chem Lett, 2012)
Blank lines part the entries; values can stand above or below the compound they belong to.

How the values were obtained:
[1] = target: T1, 5-hydroxytryptamine receptor 6 (Homo sapiens, UniProt P50406); test: Binding affinity to human 5-HT6 receptor
Outline: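 Radioligand binding assay at human 5-HT6 receptor; Ki values determined in triplicate.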

[2] = target: T1, 5-hydroxytryptamine receptor 6; test: Displacement of [3H]LSD from human cloned 5-HT6 receptor expressed in HEK293 cells; format: cell-based
CYP2D6 = CYP2D6 (Homo sapiens, UniProt P10635); test: Inhibition of human CYP2D6 at 3 uM; format: ADME
CYP2D6, sequence (P10635 whole entry, canonical isoform): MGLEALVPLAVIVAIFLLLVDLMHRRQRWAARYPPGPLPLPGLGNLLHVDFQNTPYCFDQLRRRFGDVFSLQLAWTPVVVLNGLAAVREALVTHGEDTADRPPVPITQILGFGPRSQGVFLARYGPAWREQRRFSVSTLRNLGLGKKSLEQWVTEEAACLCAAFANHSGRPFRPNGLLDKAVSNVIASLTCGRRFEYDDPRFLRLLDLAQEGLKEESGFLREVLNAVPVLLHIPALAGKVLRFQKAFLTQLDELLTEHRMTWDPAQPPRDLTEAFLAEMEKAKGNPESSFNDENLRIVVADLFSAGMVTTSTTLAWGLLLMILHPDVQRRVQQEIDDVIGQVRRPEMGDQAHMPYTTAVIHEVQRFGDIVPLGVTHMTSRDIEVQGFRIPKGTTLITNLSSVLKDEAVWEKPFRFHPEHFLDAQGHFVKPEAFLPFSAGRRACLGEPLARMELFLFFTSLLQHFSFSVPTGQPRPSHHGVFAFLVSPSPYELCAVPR
Outline: (§1)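 Isoform-selective inhibition assays using heterologously expressed human CYP enzymes; compounds tested at 3 μM; percent inhibition reported.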

[3] = target: D(2) dopamine receptor (Homo sapiens) (UniProt P14416); test: Inhibition of dopamine D2 receptor at 10 uM
D(2) dopamine receptor (Homo sapiens), sequence (P14416 whole entry): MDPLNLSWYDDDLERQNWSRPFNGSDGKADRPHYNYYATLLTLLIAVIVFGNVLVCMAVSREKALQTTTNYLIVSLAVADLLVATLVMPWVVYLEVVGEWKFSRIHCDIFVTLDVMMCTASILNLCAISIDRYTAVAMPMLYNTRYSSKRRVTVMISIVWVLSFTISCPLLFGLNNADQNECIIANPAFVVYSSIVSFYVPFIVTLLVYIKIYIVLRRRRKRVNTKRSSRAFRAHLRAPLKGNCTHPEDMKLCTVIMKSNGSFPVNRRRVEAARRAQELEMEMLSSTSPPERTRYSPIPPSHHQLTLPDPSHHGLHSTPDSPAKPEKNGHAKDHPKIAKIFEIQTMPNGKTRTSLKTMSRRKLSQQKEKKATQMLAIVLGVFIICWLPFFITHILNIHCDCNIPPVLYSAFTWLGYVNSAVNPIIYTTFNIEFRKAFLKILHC
Outline: (§2)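 In-house selectivity panel of related receptors and transporters; each compound tested at 1 μM and 10 μM; percent inhibition determined in duplicate and the mean of the two reported.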

[4] = target: Histamine H3 receptor (Homo sapiens) (UniProt Q9Y5N1); test: Inhibition of histamine H3 receptor at 1 uM; outline: as §2
Histamine H3 receptor (Homo sapiens), sequence (Q9Y5N1 whole entry): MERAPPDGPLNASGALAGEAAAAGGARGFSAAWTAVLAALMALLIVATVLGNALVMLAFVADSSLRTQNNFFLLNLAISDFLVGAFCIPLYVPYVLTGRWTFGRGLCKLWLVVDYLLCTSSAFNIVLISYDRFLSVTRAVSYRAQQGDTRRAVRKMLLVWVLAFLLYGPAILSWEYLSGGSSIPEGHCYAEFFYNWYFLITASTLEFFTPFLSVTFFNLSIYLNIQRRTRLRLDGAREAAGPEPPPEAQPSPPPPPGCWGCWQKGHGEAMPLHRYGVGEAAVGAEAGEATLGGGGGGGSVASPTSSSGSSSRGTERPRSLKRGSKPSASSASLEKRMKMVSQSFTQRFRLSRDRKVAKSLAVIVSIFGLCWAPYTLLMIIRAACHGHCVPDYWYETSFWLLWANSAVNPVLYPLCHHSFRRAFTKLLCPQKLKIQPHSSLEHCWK

[5] = target: Sodium-dependent serotonin transporter (Homo sapiens) (UniProt P31645); test: Inhibition of SERT at 1 uM; outline: as §2
Sodium-dependent serotonin transporter (Homo sapiens), sequence (P31645 whole entry, looked up): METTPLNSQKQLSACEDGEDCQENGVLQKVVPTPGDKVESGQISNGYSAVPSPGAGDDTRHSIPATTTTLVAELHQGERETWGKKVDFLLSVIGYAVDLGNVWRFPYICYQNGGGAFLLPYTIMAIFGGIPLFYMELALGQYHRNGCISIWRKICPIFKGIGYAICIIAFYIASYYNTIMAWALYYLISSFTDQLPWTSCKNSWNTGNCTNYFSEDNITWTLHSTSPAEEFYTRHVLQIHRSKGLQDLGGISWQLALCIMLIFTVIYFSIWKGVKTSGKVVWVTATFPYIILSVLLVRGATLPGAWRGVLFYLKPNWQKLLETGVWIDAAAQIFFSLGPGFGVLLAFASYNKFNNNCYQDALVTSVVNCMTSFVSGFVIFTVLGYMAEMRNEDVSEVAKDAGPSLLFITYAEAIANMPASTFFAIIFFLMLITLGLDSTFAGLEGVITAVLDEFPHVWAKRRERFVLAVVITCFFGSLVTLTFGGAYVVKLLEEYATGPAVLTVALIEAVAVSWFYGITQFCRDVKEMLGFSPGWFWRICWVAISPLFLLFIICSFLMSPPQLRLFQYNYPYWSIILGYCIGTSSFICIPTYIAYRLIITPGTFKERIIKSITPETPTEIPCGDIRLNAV

[6] = target: T2, 5-hydroxytryptamine receptor 1A (Homo sapiens) (UniProt P08908); test: Inhibition of 5-HT1A receptor at 1 uM; outline: as §2
T2 sequence (whole entry): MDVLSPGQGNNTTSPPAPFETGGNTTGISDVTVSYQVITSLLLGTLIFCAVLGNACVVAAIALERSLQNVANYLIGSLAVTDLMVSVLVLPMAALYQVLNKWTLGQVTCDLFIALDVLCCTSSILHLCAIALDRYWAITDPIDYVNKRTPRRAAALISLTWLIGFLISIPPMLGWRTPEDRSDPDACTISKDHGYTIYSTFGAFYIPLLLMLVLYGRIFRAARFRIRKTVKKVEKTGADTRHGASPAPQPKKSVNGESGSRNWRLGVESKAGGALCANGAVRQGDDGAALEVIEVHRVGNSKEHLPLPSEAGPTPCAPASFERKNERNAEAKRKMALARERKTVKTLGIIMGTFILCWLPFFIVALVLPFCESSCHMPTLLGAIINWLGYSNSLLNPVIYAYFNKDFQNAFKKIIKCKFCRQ

[7] = target: Histamine H3 receptor (Homo sapiens) (UniProt Q9Y5N1); test: Inhibition of histamine H3 receptor at 10 uM; outline: as §2
[8] = target: Histamine H4 receptor (Homo sapiens) (UniProt Q9H3N8); test: Inhibition of histamine H4 receptor at 10 uM; outline: as §2
[9] = target: T2, 5-hydroxytryptamine receptor 1A (Homo sapiens); test: Inhibition of 5-HT1A receptor at 10 uM; outline: as §2
[10] = target: 5-hydroxytryptamine receptor 2A (Homo sapiens) (UniProt P28223); test: Inhibition of 5-HT2A receptor at 1 uM; outline: as §2
5-hydroxytryptamine receptor 2A (Homo sapiens), sequence (P28223 whole entry): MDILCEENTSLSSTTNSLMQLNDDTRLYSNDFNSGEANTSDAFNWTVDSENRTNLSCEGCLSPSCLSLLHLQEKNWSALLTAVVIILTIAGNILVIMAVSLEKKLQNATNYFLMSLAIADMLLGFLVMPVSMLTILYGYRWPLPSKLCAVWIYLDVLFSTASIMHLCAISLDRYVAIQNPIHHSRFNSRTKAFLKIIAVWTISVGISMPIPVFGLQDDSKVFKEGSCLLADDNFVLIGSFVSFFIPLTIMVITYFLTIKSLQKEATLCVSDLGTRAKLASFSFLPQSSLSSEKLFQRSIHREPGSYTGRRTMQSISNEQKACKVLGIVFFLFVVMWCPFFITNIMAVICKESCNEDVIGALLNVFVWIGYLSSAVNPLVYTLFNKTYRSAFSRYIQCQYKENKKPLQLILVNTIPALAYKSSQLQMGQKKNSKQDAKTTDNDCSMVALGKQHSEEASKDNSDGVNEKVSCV

[11] = target: Sodium-dependent serotonin transporter (Homo sapiens) (UniProt P31645); test: Inhibition of SERT at 10 uM; outline: as §2
[12] = target: D(2) dopamine receptor (Homo sapiens) (UniProt P14416); test: Inhibition of dopamine D2 receptor at 1 uM; outline: as §2
[13] = target: Histamine H4 receptor (Homo sapiens) (UniProt Q9H3N8); test: Inhibition of histamine H4 receptor at 1 uM; outline: as §2
CYP2C19 = CYP2C19 (Homo sapiens, UniProt P33261); test: Inhibition of human CYP2C19 at 3 uM; format: ADME; outline: as §1
CYP2C19, sequence (P33261 whole entry): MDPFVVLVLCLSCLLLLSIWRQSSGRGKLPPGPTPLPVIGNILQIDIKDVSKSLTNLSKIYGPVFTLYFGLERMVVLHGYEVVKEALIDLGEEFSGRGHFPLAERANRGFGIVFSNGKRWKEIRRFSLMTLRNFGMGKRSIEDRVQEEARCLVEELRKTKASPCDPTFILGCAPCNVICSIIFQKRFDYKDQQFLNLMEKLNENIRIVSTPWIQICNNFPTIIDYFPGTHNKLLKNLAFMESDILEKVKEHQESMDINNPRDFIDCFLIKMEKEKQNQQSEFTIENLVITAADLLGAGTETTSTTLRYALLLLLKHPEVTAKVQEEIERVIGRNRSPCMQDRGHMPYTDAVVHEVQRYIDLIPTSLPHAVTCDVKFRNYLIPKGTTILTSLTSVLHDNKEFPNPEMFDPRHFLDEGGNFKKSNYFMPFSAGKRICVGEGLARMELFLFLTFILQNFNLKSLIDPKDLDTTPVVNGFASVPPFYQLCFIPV

CYP3A4 = CYP3A4 (Homo sapiens, UniProt P08684); test: Inhibition of human CYP3A4 at 3 uM; format: ADME; outline: as §1
CYP3A4, sequence (P08684 whole entry): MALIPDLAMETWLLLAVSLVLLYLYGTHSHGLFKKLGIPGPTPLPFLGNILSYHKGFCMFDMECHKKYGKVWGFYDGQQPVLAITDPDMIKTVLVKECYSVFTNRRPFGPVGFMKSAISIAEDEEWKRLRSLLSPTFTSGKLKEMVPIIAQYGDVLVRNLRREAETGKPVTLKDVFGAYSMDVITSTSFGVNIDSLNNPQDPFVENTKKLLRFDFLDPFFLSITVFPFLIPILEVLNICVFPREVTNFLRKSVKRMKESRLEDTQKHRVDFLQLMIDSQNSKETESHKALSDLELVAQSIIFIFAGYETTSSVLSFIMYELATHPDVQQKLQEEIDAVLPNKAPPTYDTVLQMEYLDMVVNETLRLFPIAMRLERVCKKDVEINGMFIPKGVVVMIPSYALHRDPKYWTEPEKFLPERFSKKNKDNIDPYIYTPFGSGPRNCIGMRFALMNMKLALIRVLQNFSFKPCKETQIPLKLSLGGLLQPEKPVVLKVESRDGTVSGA

[14] = target: Sodium-dependent dopamine transporter (Homo sapiens) (UniProt Q01959); test: Inhibition of DAT at 10 uM; outline: as §2
Sodium-dependent dopamine transporter (Homo sapiens), sequence (Q01959 whole entry): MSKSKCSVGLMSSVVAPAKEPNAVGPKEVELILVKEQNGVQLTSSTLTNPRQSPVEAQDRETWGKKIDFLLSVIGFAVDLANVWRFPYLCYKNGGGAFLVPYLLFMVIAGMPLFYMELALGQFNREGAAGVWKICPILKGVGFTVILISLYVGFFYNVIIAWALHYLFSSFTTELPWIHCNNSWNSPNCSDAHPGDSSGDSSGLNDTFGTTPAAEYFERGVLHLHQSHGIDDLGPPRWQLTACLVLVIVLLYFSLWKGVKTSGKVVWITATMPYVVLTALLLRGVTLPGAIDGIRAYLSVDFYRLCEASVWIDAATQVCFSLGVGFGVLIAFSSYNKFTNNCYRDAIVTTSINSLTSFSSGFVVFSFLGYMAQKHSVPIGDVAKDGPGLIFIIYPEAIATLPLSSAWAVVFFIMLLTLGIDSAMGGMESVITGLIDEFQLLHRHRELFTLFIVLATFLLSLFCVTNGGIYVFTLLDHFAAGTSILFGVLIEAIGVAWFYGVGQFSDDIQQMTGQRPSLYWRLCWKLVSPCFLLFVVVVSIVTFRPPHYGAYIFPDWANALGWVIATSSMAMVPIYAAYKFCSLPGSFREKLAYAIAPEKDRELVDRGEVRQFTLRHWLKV

[15] = target: T3, Alpha-1B adrenergic receptor (Homo sapiens) (UniProt P35368); test: Inhibition of alpha1B adrenergic receptor at 1 uM; outline: as §2
T3 sequence (whole entry): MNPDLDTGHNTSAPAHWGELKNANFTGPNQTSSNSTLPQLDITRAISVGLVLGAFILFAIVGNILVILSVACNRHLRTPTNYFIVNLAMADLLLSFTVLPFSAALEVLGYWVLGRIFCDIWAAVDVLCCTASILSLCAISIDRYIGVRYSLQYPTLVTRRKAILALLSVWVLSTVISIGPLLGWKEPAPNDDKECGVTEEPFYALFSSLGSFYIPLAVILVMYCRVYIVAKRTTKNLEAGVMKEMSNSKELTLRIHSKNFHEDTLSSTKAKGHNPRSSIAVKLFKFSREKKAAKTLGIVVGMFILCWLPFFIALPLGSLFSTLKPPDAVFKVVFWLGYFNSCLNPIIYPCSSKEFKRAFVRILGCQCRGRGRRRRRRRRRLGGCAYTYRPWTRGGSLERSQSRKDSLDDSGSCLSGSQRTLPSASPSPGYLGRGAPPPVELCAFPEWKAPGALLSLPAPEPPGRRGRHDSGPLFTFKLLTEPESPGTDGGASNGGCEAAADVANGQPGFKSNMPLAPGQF

[16] = target: T1, 5-hydroxytryptamine receptor 6; test: Antagonist activity at human recombinant 5-HT6 receptor expressed in CHO cells assessed as inhibition of 5-HT-stimulated cAMP accumulation after 4 hrs by luciferase reporter gene assay; format: functional, cell-based
Outline: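 Cell-based, non-radioactive reporter gene assay measuring antagonism of 5-HT-stimulated cAMP formation at human 5-HT6 receptor; IC50 and Kb values determined in duplicate.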

[17] = target: Sodium-dependent dopamine transporter (Homo sapiens) (UniProt Q01959); test: Inhibition of DAT at 1 uM; outline: as §2
[18] = target: T3, Alpha-1B adrenergic receptor (Homo sapiens); test: Inhibition of alpha1B adrenergic receptor at 10 uM; outline: as §2
[19] = target: 5-hydroxytryptamine receptor 2A (Homo sapiens) (UniProt P28223); test: Inhibition of 5-HT2A receptor at 10 uM; outline: as §2
[20] = Drug metabolism in rat liver microsomes; format: ADME, Microsome; conditions: read-out: Drug metabolism
[21] = Drug metabolism in human liver microsomes; format: ADME, Microsome; conditions: read-out: Drug metabolism

T1 sequence (P50406 whole entry): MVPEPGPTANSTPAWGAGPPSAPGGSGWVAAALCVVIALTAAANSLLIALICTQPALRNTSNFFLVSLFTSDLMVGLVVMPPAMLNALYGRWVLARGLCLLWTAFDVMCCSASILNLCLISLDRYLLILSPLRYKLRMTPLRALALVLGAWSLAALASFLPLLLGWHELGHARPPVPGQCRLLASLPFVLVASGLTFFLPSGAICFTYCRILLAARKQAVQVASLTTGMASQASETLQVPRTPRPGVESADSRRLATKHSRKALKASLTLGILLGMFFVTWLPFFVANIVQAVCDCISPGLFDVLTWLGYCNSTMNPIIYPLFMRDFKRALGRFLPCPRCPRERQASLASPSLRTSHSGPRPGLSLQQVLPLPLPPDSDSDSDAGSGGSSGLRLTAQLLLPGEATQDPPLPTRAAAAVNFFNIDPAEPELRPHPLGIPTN

SMILES: NC1Cc2cccc3c2c(cn3S(=O)(=O)c2ccccc2)C1 (configuration not stated)
- Ki [1]: 1.6 nM

SMILES: NC1CCc2c(c3ccccc3n2S(=O)(=O)c2cccc(C(F)(F)F)c2)C1 (racemic)
- Ki [2]: 73.4 nM

SMILES: CN(C)C1CCc2c(c3ccccc3n2S(=O)(=O)c2ccccc2)C1 (racemic)
- Ki [2]: 8.82 nM

SMILES: CN(C)C1CCc2c(c3cc(Cl)ccc3n2S(=O)(=O)c2ccccc2)C1 (racemic)
- Ki [2]: 16.1 nM

SMILES: CSc1ccc2c(c1)c1c(n2S(=O)(=O)c2ccccc2)CCC(N(C)C)C1 (racemic)
- Ki [2]: 4.57 nM

SMILES: CN(C)C1CCc2c(c3cc(F)cc(F)c3n2S(=O)(=O)c2ccccc2)C1 (racemic)
- Ki [2]: 7.95 nM

SMILES: CN(C)C1CCc2c(c3ccccc3n2S(=O)(=O)c2ccc(Br)cc2)C1 (racemic)
- Ki [2]: 15.5 nM

SMILES: CN(C)C1CCc2c(c3cc(Br)ccc3n2S(=O)(=O)c2cccc(C(F)(F)F)c2)C1 (racemic)
- Ki [2]: 5.5 nM

SMILES: CN(C)C1CCc2c(c3cc(Cl)ccc3n2S(=O)(=O)c2cccc(C(F)(F)F)c2)C1 (racemic)
- Ki [2]: 12.2 nM

SMILES: CN(C)C1CCc2c(c3ccccc3n2S(=O)(=O)c2ccccc2Cl)C1 (racemic)
- Ki [2]: 9.15 nM

SMILES: CN(C)C1CCc2c(c3ccccc3n2S(=O)(=O)c2ccccc2F)C1 (racemic)
- Ki [2]: 10.4 nM

SMILES: COc1ccc2c(c1)c1c(n2S(=O)(=O)c2ccccc2F)CCC(N(C)C)C1 (racemic)
- Ki [2]: 3.63 nM

SMILES: Cc1ccc(S(=O)(=O)n2c3c(c4ccccc42)CC(N(C)C)CC3)cc1 (racemic)
- Ki [2]: 8.28 nM

SMILES: Cc1ccc(S(=O)(=O)n2c3c(c4cc(Cl)ccc42)CC(N(C)C)CC3)cc1 (racemic)
- Ki [2]: 18.1 nM

SMILES: CC(C)c1ccc(S(=O)(=O)n2c3c(c4cc(Br)ccc42)CC(N(C)C)CC3)cc1 (racemic)
- Ki [2]: 7.5 nM

SMILES: COc1ccc(S(=O)(=O)n2c3c(c4ccccc42)CC(N(C)C)CC3)cc1 (racemic)
- Ki [2]: 20.4 nM

SMILES: CN(C)C1CCc2c(c3cc(Br)ccc3n2S(=O)(=O)c2cc(C(F)(F)F)ccc2Cl)C1 (racemic)
- Ki [2]: 70.6 nM

SMILES: CN(C)C1CCc2c(c3cc(Br)ccc3n2S(=O)(=O)c2ccc(F)c(F)c2F)C1 (racemic)
- Ki [2]: 61.2 nM

SMILES: CN(C)C1CCc2c(c3cc(Br)ccc3n2S(=O)(=O)c2ccc(F)c(F)c2)C1 (racemic)
- Ki [2]: 29 nM

SMILES: CNC1CCc2c(c3ccccc3n2S(=O)(=O)c2cccc(C(F)(F)F)c2)C1 (racemic)
- Ki [2]: 17.1 nM

Further lines, results first:

- Ki [1]: 96 nM
SMILES: COc1ccc2c(c1)c(CCN(C)C)c1n2S(=O)(=O)c2ccccc2-1

- Ki [2]: 19.8 nM
SMILES: COc1ccc(S(=O)(=O)n2c3c(c4cc(OC)ccc42)CC(N(C)C)CC3)cc1 (racemic)

- Ki [2]: 39.1 nM
SMILES: COc1ccc2c(c1)c1c(n2S(=O)(=O)c2cccc(C(F)(F)F)c2)CCC(N)C1 (racemic)

- inhibition at 3 µM (CYP2D6): 50%
- inhibition [3]: 67.4%
- inhibition [4]: 23.4%
- inhibition [5]: 0%
- inhibition [6]: 22.3%
- inhibition [7]: 24.8%
- inhibition [8]: 3.85%
- inhibition [9]: 43.9%
- inhibition [10]: 15.2%
- inhibition [11]: 2.77%
- inhibition [12]: 16.4%
- inhibition [13]: 0%
- inhibition at 3 µM (CYP2C19): 50%
- inhibition at 3 µM (CYP3A4): 10%
- inhibition [14]: 7.7%
- Ki [2]: 1.83 nM
- inhibition [15]: 4.22%
- IC50 [16]: 2060 nM
- Kb [16]: 21.5 nM
- inhibition [17]: 0%
- inhibition [18]: 16.2%
- inhibition [19]: 51.4%
SMILES: CN(C)C1CCc2c(c3cc(Br)ccc3n2S(=O)(=O)c2ccccc2)C1 (racemic)

- Ki [2]: 41.1 nM
SMILES: CN(C)C1CCc2c(c3cc(Cl)ccc3n2S(=O)(=O)c2ccc(Br)cc2)C1 (racemic)

- inhibition [3]: 32.1%
- inhibition [4]: 11%
- inhibition [5]: 2.69%
- inhibition [6]: 29.9%
- inhibition [7]: 39.9%
- inhibition [8]: 10.3%
- inhibition [9]: 50.3%
- inhibition [10]: 7.37%
- inhibition [11]: 1.49%
- inhibition [12]: 15.3%
- inhibition [13]: 4.9%
- inhibition [14]: 7.21%
- Ki [2]: 4.21 nM
- inhibition [15]: 4.24%
- inhibition [17]: 0%
- inhibition [18]: 7.92%
- inhibition [19]: 35.2%
SMILES: CN(C)C1CCc2c(c3ccccc3n2S(=O)(=O)c2cccc(Cl)c2)C1 (racemic)

- Ki [2]: 5.01 nM
SMILES: CN(C)C1CCc2c(c3cc(F)ccc3n2S(=O)(=O)c2cccc(Cl)c2)C1 (racemic)

- Ki [2]: 2.68 nM
SMILES: CSc1ccc2c(c1)c1c(n2S(=O)(=O)c2cccc(Cl)c2)CCC(N(C)C)C1 (racemic)

- inhibition at 3 µM (CYP2D6): 50%
- inhibition [3]: 60.4%
- inhibition [4]: 26.8%
- inhibition [5]: 9.14%
- inhibition [6]: 44.5%
- inhibition [7]: 49.1%
- inhibition [8]: 18%
- inhibition [9]: 57.5%
- inhibition [10]: 5.6%
- inhibition [11]: 20.7%
- inhibition [12]: 16.3%
- inhibition [13]: 4.14%
- inhibition at 3 µM (CYP2C19): 50%
- inhibition at 3 µM (CYP3A4): 10%
- inhibition [14]: 24.8%
- metabolised [20]: 72%
- Ki [2]: 1.92 nM
- inhibition [15]: 5.26%
- IC50 [16]: 1950 nM
- Kb [16]: 20.4 nM
- inhibition [17]: 18.4%
- metabolised [21]: 17%
- inhibition [18]: 8.72%
- inhibition [19]: 19.6%
SMILES: CN(C)C1CCc2c(c3ccccc3n2S(=O)(=O)c2cccc(C(F)(F)F)c2)C1 (racemic)

- Ki [2]: 3.71 nM
SMILES: COc1ccc2c(c1)c1c(n2S(=O)(=O)c2cccc(C(F)(F)F)c2)CCC(N(C)C)C1 (racemic)

- Ki [2]: 2.85 nM
SMILES: CN(C)C1CCc2c(c3ccccc3n2S(=O)(=O)c2ccccc2Br)C1 (racemic)

- Ki [2]: 8.13 nM
SMILES: CN(C)C1CCc2c(c3cc(Cl)ccc3n2S(=O)(=O)c2ccccc2Br)C1 (racemic)

- Ki [2]: 5.02 nM
SMILES: CN(C)C1CCc2c(c3cc(F)ccc3n2S(=O)(=O)c2ccccc2Br)C1 (racemic)

- Ki [2]: 4.68 nM
SMILES: COc1ccc2c(c1)c1c(n2S(=O)(=O)c2ccccc2Cl)CCC(N(C)C)C1 (racemic)

- Ki [2]: 29 nM
SMILES: COc1ccc(S(=O)(=O)n2c3c(c4cc(Br)ccc42)CC(N(C)C)CC3)cc1 (racemic)

- Ki [2]: 6.89 nM
SMILES: COc1ccc(S(=O)(=O)n2c3c(c4cc(SC)ccc42)CC(N(C)C)CC3)cc1 (racemic)

- Ki [2]: 13.1 nM
SMILES: CNC1CCc2c(c3cc(OC)ccc3n2S(=O)(=O)c2cccc(C(F)(F)F)c2)C1 (racemic)
